High-throughput results as filed in PubChem BioAssay.
This is a sample that favours compounds with a hit; in the whole collection about 2.4% have one here.
Rtt109 Vps75: C. albicans Rtt109 histone acetyltransferase inhibition. Q5AAJ8. purified Rtt109/Vps75, ThioGlo CoA-SH fluorescence, 4 h. inhibition, % at 34.9 µM. hit rate 0.16% among 330,000. AID 540336;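 active = inhibition of at least 50% in every replicate; inconclusive = best replicate reaches 50% inhibition but some replicates fall short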
Target sequence (Q5AAJ8 whole entry, looked up): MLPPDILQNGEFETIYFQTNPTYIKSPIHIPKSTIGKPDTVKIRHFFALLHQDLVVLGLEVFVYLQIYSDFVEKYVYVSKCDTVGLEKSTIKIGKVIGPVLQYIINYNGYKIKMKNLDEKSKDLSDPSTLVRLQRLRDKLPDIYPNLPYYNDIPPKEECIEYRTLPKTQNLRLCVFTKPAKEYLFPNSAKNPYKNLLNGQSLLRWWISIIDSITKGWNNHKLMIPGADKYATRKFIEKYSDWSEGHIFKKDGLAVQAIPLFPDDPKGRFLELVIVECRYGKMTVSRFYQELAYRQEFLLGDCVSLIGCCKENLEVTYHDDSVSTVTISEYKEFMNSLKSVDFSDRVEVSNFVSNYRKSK
Cneo AK release: Cryptococcus neoformans lysis via adenylate kinase release; C. neoformans lysis, adenylate kinase release luminescence, 4 h; normalised: neutral wells 0, clomiphene wells 100; lysis activity, % at 15 µM; hit rate 0.2% among 360,000;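 active = mean lysis activity across replicates of at least 80%, whatever share of replicates individually reach that level; inactive = mean lysis activity below 80%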
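Material: C. neoformans cells | Amount: Yeast cell density of 5 × 10^6 cells/mL | Medium: Fresh YPD growth medium | Dosing: Single dose | Times: Static 4 h at 37 °C with compound, 1 h detection | Detection: AK luminescence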
HIV Env fusion: HIV envelope-mediated fusion inhibition; hit rate 1.1% among 360,000; HeLa-JRFL Env/CEM21 cell fusion, luciferase; AID 651610; inhibition, % at 12.3 µM;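 active = mean replicate inhibition score of at least 50 and every replicate individually at or above 50; inconclusive = only one of the two criteria met; inactive = mean below 50 and not all replicates reaching 50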
INS-1E GSIS act: GLuc luminescence reporter in INS-1E cells, primary screen for activators of glucose-dependent secretion of insulin | activation, % at 16.6 µM | INS-1E GLuc reporter insulin secretion, 2-3 h | hit rate 0.61% among 370,000;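 active = lowest replicate activation of at least 40%, so every replicate reaches that level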
miR122 inh: inhibitors of miR-122 in Huh7 cells; Huh7 miR-122 Renilla luciferase sensor, 48 h; neutral wells = 0, positive control = 100; activation (reporter increase), % at 12.5 µM; hit rate 0.3% among 340,000; AID 602342;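 active = mean replicate activation score at least 90 and every replicate individually at or above 90; inconclusive = only one of the two criteria met; inactive = neither criterion met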;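 also: higher luciferase means less miR-122 activity so hits act as miR-122 inhibitors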
dFosB activator: mouse delta FosB homodimer activation; purified delta FosB, TAMRA-CDK5 oligo fluorescence polarization; percent of positive-control signal above neutral wells; P13346; hit rate 0.99% among 340,000; activation, % at 25 µM;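 active = mean activation above about 17%, with every replicate also reaching it, limit read from the data, passing the limit was not always enough; inconclusive = only one of the two conditions met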
Target sequence (P13346 whole entry, looked up): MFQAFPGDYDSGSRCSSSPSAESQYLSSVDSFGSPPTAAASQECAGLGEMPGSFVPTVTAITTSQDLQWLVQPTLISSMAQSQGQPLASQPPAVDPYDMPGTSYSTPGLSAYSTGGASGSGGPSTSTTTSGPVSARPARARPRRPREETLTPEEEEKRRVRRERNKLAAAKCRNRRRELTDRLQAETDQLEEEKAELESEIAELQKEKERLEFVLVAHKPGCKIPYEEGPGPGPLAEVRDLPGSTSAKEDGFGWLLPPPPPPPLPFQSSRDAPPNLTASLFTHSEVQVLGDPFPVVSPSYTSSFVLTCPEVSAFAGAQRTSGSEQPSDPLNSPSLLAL
A number is an active result; i = inactive; ? = inconclusive; nt = not tested or not shown; ! = not confirmed by another sample; [ ] = remark or other dose.

SMILES	Rtt109 Vps75	Cneo AK release	HIV Env fusion	INS-1E GSIS act	miR122 inh	dFosB activator
CN(C)C(=O)C[C@@H]1CC[C@@H](NC(=O)c2ccc(F)cc2)[C@H](CO)O1	nt	i	i	i	i	nt
O=C(Nc1nc2ccccc2[nH]1)c1ccccc1F	i	i	74.6	i	i	i
Cc1ccc(NC(=O)c2cc3ccccc3oc2=N)cc1	i	i	i	i	nt	i
C[C@@H]1CN([C@@H](C)CO)C(=O)Cc2cc(NC(=O)Nc3cccc4ccccc34)ccc2O[C@H]1CN(C)S(=O)(=O)c1ccccc1	nt	i	i	i	i	nt
CO[C@H]1CN(C)C(=O)c2cc(NS(=O)(=O)c3ccccc3)ccc2OC[C@@H](C)N(Cc2nccs2)C[C@H]1C	nt	i	nt	i	nt	nt
COc1cc(/C=C/C(=O)O)cc(S(=O)(=O)NCc2ccco2)c1OC	i	nt	i	i	nt	i
CCc1ccc(OC)c(S(=O)(=O)Nc2ccccc2C)c1	i	i	nt	i	115	i
C[C@@H]1CN([C@H](C)CO)C(=O)c2cccc(NC(=O)C3CC3)c2O[C@@H]1CN(C)CC1CCCCC1	nt	i	i	i	i	nt
CCOc1ccc(C2c3[nH]c4ccccc4c3C[C@H]3C(=O)N(C4CC4)CC(=O)N23)cc1OC (stereo not given in full)	i	i	i	i	nt	i
O=C(Cc1cccs1)Nc1nnc(Cc2ccccc2)s1	i	i	nt	i	i	i
O=C(N/C(=C/c1ccccc1)C(=O)N1CCCCC1)c1ccccc1	i	i	i	i	i	i
CC(C)(C)c1ccc(C(=O)OCC(=O)Nc2sc3c(c2C#N)CCC3)cc1	i	i	nt	i	i	i
NC(=O)c1sc2nc(-c3ccccc3)c3c(c2c1N)CCCC3	i	i	i	i	i	i
CCN1[C@@H]2c3ccc(-c4ccccc4OC)c(=O)n3C[C@H]1[C@H](CO)[C@H]2C(=O)N[C@@H](C)c1ccccc1	nt	i	nt	i	nt	nt
COc1cc(OC)cc(-c2cc3nc(C)c(CCC(=O)O)c(C)n3n2)c1	i	i	73	nt	i	i
COC(=O)CCn1nnc(-c2ccc(C(C)C)cc2)n1	i	i	65.7	nt	i	i
C[C@H]1CN([C@@H](C)CO)S(=O)(=O)c2ccc(-c3cccc(F)c3)cc2O[C@H]1CN(C)S(=O)(=O)c1ccccc1	nt	i	90[16.7 µM]	i	i	nt
CCn1c(C)c(C)c2cc(C(=O)N3CCc4ccccc4C3)ccc21	i	i	i	i	nt	18.6
CC=Cc1ccc2n(c1=O)C[C@@H]1[C@@H](CO)[C@H](C(=O)NCc3ccc4c(c3)OCO4)[C@H]2N1C(=O)COC (mixture of isomers)	nt	i	i	i	nt	nt
Clc1ccccc1C1=Nn2c(nnc2-c2ccncc2)SC1	i	i	92	nt	i	i
CNC[C@@H]1OCCCC[C@@H](C)Oc2ccc(NC(=O)Nc3ccc4c(c3)OCO4)cc2C(=O)N([C@H](C)CO)C[C@@H]1C	nt	89.2	i	i	i	nt
CCN(Cc1ccccc1)S(=O)(=O)c1ccc(C(=O)N(CCCN(C)C)c2nc3cc4c(cc3s2)OCCO4)cc1	i	i	nt	i	i	42
Cc1ccc(Nc2nc(N)c([N+](=O)[O-])c(N3CCOCC3)n2)cc1	i	nt	i	55.9	nt	i
C[C@@H]1CN([C@@H](C)CO)C(=O)c2cc(-c3cccnc3)cnc2O[C@H]1CN(C)C(=O)C1CCCCC1	nt	nt	i	i	i	nt
CNC(=O)c1cc(Oc2ccc(NC(=O)Nc3ccc(Cl)c(C(F)(F)F)c3)cc2)ccn1	i	i	62.3	nt	i	i
SMILES	Rtt109 Vps75	Cneo AK release	HIV Env fusion	INS-1E GSIS act	miR122 inh	dFosB activator
CCCC(=O)Nc1ccc2c(c1)OC[C@@H](C)N(CC1CCCC1)C[C@@H](C)[C@@H](OC)CN(C)C2=O	nt	i	i	i	i	nt
CCC(=O)Nc1ccc2c(c1)OC[C@H](C)N(Cc1cccnc1)C[C@H](C)[C@@H](OC)CN(C)C2=O	nt	nt	nt	i	nt	nt
Cc1ccc(/C=C2\SC(=S)N(C(Cc3ccccc3)C(=O)O)C2=O)cc1 (stereo not given)	62	i	i	i	i	i
COc1ccc(C(O)(C2CCCCC2)C(CN2CCOCC2)c2ccccc2)cc1 (stereo not given)	i	i	74.3	i	nt	i
C[C@H](NC(=O)C[C@H]1C[C@H]2c3cc(NC(=O)C4CCOCC4)ccc3O[C@H]2[C@H](CO)O1)c1ccccc1	nt	i	i	i	i	nt
CCC(C)(C)c1ccc(OCCCC[n+]2cccc(C)c2)c(C(C)(C)CC)c1	?	nt	129	185	nt	i
O=C(CC1C(=O)NCCN1Cc1cccc(F)c1)NC1CCCCC1 (stereo not given)	i	i	90.9	nt	i	i
CCOC(=O)c1c(C)[nH]c(C(=O)COC(=O)/C=C/c2ccc(O)c(OC)c2)c1C	i	nt	i	i	i	i
C[C@H](CO)N1C[C@H](C)[C@H](CN(C)C(=O)Nc2ccc3c(c2)OCO3)Oc2ccc(NC(=O)Nc3cccc4ccccc34)cc2CC1=O	nt	i	i	i	i	nt
COc1ccc([C@@H]2[C@@H]3C(=O)N(C(C)(C)C)C(=O)[C@@H]3[C@]3(Cc4ccccc4)C(=O)N(c4ccc(C(F)(F)F)cc4)C(=O)N23)cc1	i	i	i	i	i	i
N#C/C(=C/c1ccc(Sc2nc3ccccc3[nH]2)o1)c1cccc(F)c1	i	i	87	i	i	i
C/C(=N\NC(=O)c1ccccc1O)C1C(=O)c2ccccc2C1=O	?	i	i	nt	119	i
CC(=O)N(C1CC(C)C(C#N)(C#N)C1(C#N)C#N)N(C)C (stereo not given)	i	nt	i	167	nt	i
CCOC(=O)c1[nH]c2cc(OC)c(OC)cc2c1NC(=O)c1ccc2c(c1)OCO2	i	nt	i	69	i	i
O=C(CCN1C(=O)/C(=C/c2ccccc2Cl)SC1=S)NC1C=CS(=O)(=O)C1 (stereo not given)	i	i	i	i	i	27.7
COC(=O)C1CC23C=CCN4CCC5(c6ccccc6NC15C2C)C43 (stereo not given)	i	i	i	i	147.5	i
COc1ccc(CCn2c(SCC(=O)Nc3cc(C)on3)nc3ccccc3c2=O)cc1OC	i	i	i	nt	i	i
CCC(=O)NCc1csc(-c2cccs2)n1	i	nt	i	i	nt	i
